Assay outcomes (PubChem)
An excerpt weighted towards active compounds, which were near 3.6% of everything screened.
FID counter – compounds displacing fluorescent DNA intercalator, primary screen, artefact control for HCV NS3 helicase inhibitor project, biochemical, FID fluorescence; DNA fluorescent intercalator displacement; inhibition, % at 7.9 µM; actives 0.17% (n = 290,000); AID 1845, 2009; in the data active means inhibition above about 37%;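 further: 0% = vehicle and 100% = reference compound; higher means more ethidium bromide displaced from hairpin DNA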
NS3 helicase inh – inhibitors of HCV NS3 helicase, primary screen, biochemical, Cy5 molecular beacon fluorescence; Hepatitis C virus NS3 helicase; NS3 helicase DNA unwinding; inhibition, % at 10.9 µM; actives 0.56% (n = 290,000); AID 1800, 2009;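 active means inhibition above the mean of all tested compounds plus 3 SD, set per campaign, cut at about 35% in these data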;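 further: 0% = DMSO wells and 100% = thioflavine S control wells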
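Measured by: Cy5 fluorescence, 0 and 60 min reads / Assay system: NS3 helicase fragment of HCV / Control set: low DMSO, high thioflavine S at 110 µM / Times: 1 h reaction at 25 °C, ATP-initiated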
ZTA DNA inh – blocks Epstein-Barr virus ZTA, an EBNA-1 counter-screen; P03206; ZTA-DNA binding, fluorescence polarization; inhibition, % at 11 µM; actives 0.15% (n = 320,000); AID 2234; in the data active means inhibition above about 33%
Target sequence (P03206 whole entry, looked up): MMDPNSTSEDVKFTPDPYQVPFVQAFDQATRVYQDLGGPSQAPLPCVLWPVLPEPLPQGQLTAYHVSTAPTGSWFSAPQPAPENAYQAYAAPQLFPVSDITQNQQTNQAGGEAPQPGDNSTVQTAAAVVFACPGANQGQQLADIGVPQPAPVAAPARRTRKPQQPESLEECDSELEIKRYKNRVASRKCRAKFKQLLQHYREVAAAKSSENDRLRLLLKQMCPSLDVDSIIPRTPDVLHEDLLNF
GRIN3A LBD mod – binders of NR3A ligand-binding domain, primary screen, biophysical, differential scanning fluorimetry, uHTS | Tm shift relative to glycine control, % at 25 µM | actives 2.5% (n = 340,000) | Glutamate receptor ionotropic, NMDA 3A (GRIN3A) ligand-binding domain | NR3A LBD differential scanning fluorimetry, Tm shift; 0% = protein alone, 100% = glycine-bound protein;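 active means melting temperature shift of at least 10% of the positive control shift, at one fixed dose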
EBNA-1 inh – EBNA-1 DNA-binding inhibitors, primary screen, biochemical, fluorescence polarization. inhibition, % at 14.8 µM. actives 0.34% (n = 300,000); in the data active means inhibition above about 28%
FGF22 binding – binders of human FGF22 protein, primary screen, FGF22 synaptogenesis inhibitor project, biophysical, thermal shift, single point; Fibroblast growth factor 22 (Homo sapiens), Q9HCT0; recombinant FGF22 thermal shift, SYPRO orange fluorescence; percent of sucrose octasulfate shift, DMSO zero; activity (Tm shift, normalised), % at 9.99 µM; actives 1.5% (n = 340,000); AID 651658, 2012;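 active means mean Tm shift, scaled 0 neutral to 100 positive control, at about 1.3% or above, every replicate too, limit read from the data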
Target sequence (Q9HCT0 whole entry, looked up): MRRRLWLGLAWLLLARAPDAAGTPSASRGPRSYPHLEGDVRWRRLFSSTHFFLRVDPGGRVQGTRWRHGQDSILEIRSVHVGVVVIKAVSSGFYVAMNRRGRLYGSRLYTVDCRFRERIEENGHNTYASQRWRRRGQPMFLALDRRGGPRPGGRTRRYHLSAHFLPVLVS
EBNA-1 inh conf – EBNA-1 DNA-binding inhibitors, retest, confirmation, biochemical, fluorescence polarization, triplicate. shares compounds with EBNA-1 inh. Recombinant EBNA-1 DBD, Cy5-DNA fluorescence polarization. inhibition, % at 14.8 µM. actives 35% (n = 830);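 active means mean inhibition across replicates above a set limit taken from the earlier primary screen, cut at about 28% in these data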;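 further: plate controls were EBNA-1 protein with DMSO for no effect and wells lacking EBNA-1 for full effect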
ZTA counter trip – EBV Zta DNA binding inhibitors, counter-screen for EBNA-1 inhibitor project, biochemical, fluorescence polarization, triplicate; shares compounds with EBNA-1 inh; Zta-ZRE DNA binding, Cy5 fluorescence polarization; inhibition, % at 11.1 µM; 830 tested, under 10 active; AID 2328, 2010;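 active means mean inhibition over triplicates above a set limit taken from the primary EBNA-1 screen, cut at about 37% in these data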;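 further: purified full length Zta protein with Cy5 labeled ZRE DNA probe; 0% = Zta with DMSO and 100% = wells lacking Zta protein; inhibitors lower polarization by freeing the labeled DNA probe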
Numbers without * were called inactive; nt = not tested or not shown; + = active, no number; ! = not confirmed by another sample.

SMILES	FID counter	NS3 helicase inh	ZTA DNA inh	GRIN3A LBD mod	EBNA-1 inh	FGF22 binding	EBNA-1 inh conf	ZTA counter trip
Cc1c(NS(=O)(=O)c2ccc3c(c2)CCN3C(=O)C2CC2)c(=O)n(-c2ccccc2)n1C	-12	-3	4	0	43*	nt	-4	0
CC1CCN(S(=O)(=O)c2ccc(NC(=O)Cn3nnc(-c4ccccc4)n3)cc2)CC1	-6	-35	19	11*	30*	nt	5	-15
Cn1c(N)c(C(=O)COC(=O)CSc2cccc3cccc(Cl)c23)c(=O)n(C)c1=O	0	5	6	-13	32*	42	46*	22
CNC(=O)C[C@@H]1CC[C@H]2[C@@H](COc3ccc(NC(=O)Nc4cccc(F)c4)cc3C(=O)N2C)O1	nt	nt	nt	nt	nt	0	nt	nt
COc1ccc(Nc2nc(NCc3ccco3)nc(N)c2[N+](=O)[O-])cc1	1	-8	17	-1	39*	0	12	1
CCCC(=O)Nc1nnc(CCOC)s1	-5	-4	24	-1	10	0	nt	nt
C[C@@H]1CN([C@H](C)CO)S(=O)(=O)c2ccc(C#CC3CC3)cc2O[C@@H]1CN(C)C(=O)c1cccnc1	nt	nt	nt	nt	nt	0	nt	nt
CO[C@@H]1CN(C)C(=O)c2cc(NC(=O)c3cnccn3)ccc2OC[C@H](C)N(CCc2ccccc2)C[C@H]1C	nt	nt	nt	nt	nt	0	nt	nt
COc1ccc2c3c([nH]c2c1)[C@@H](CO)N(C(=O)CN(C)C)CC31CN(C(=O)c2cccnc2)C1	nt	nt	nt	nt	nt	0	nt	nt
COCC(=O)N1C[C@@H](C)[C@H](OC)CN(C)C(=O)c2ccc(NC(=O)c3cc(C)on3)cc2OC[C@H]1C	nt	nt	nt	nt	nt	0	nt	nt
Cc1ccccc1NC(=S)N=Nc1c(O)n(C)c2ccc(S(=O)(=O)N3CCOCC3)cc12	2	5	-1	-4	42*	nt	15	9
O=C(Nc1ccc(S(=O)(=O)N2CCC(C(=O)NC3CCCCC3)CC2)cc1)c1ccco1	-15	1	-2	1	38*	nt	34*	0
CS(=O)(=O)N1N=C(c2cccs2)CC1c1ccccc1O (configuration not stated)	-3	-2	-3	-1	-2	42	nt	nt
O=S(=O)(Nc1ccccc1O)c1cccc2cccnc12	0	1	-2	-22	5	0	nt	nt
Cc1cccnc1NC(=O)c1ccc(S(=O)(=O)N2CCC(C)CC2)cc1	nt	nt	18	3	31*	0	4	2
COc1ccc(CN(CCN(C)C)c2ccccn2)cc1	1	1	31	-2	+!	0	8	8
Cc1cccc2cc(CN(Cc3ccc(F)cc3)Cc3nnnn3C3CCCC3)c(=O)[nH]c12	-9	-6	-13	-1	-17	0	nt	nt
O=C(NCCc1c[nH]c2ccccc12)C1CCC(Cn2c(=S)[nH]c3ccccc3c2=O)CC1 (configuration not stated)	-34	-25	15	3	28*	nt	7	-5
Cc1ccc(C(=O)CSc2nc(C)cc(SCc3nnc(-c4ccccc4)o3)n2)cc1	1	8	-6	-3	28*	nt	23	10
COc1cc(-c2nc3n(n2)C(c2cccc(OC)c2OC)C2=C(CCCC2=O)N3)cc(OC)c1OC (configuration not stated)	-19	5	3	0	85*	nt	112*	0
C#CCOCCOCCOCCNc1nc(N2CCOCC2)nc(N2CCN(C(=O)[C@H](Cc3ccc(O)cc3)n3cc([C@@H](N)C(C)CC)nn3)CC2)n1 (some centres not stated)	19	-8	-14	0	2	0	nt	nt
